Test results as given in ChEMBL document CHEMBL4513216, “Probing the Open Global Health Chemical Diversity Library for Multistage-Active Starting Points for Next-Generation Antimalarials” (ACS Infect Dis, 2020).

Test: Toxicity liver stage against HepG2, at 10uM
Type: cell-based
Design: test concentration 10 uM, cell line HepG2-A16-CD81EGFP
Settings: human, HepG2-A16-CD81EGFP cells; read-out: INHIBITION
Summary of the method: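 Uninfected HepG2-A16-CD81EGFP cells, 3 × 10^3 per well, 1536-well, plated on prespotted compound at 10 μM final, parasite-free screening media added to match infected plates; puromycin 10 μM positive, DMSO 0.5% negative; run in parallel with 48 h PbLuc assay at 37 °C, 5% CO2; viability by CellTiter-Glo luminescence, normalized to controls.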

| Compound | cytotoxicity at 10 µM [%] |
| --- | --- |
| Cc1cc(CN2CCN(C(=O)c3ccc(=O)n(C)c3)CC2)no1 | -8.07 |
| O=C(Nc1ccccc1)C1CN(Cc2cccs2)CC12CCOCC2 (stereo unspecified) | 3.09 |
| CC[C@H](C)[C@H](N)C(=O)Nc1nc(-c2cnc(N(C)C)nc2)cs1 | -9.44 |
| CC(CCn1cccn1)Nc1ccc(-c2nccn2C)nn1 (stereo unspecified) | 1.39 |
| CCOC(=O)c1sc(NC(=O)CCCC(=O)O)c(C#N)c1C | 11.6 |
| C=C(C)COc1cccc(CNCc2nc3ccccc3c(=O)[nH]2)c1 | -40.9 |
| Cc1cnc(N2CCN(C(C)C(N)=O)CC2)nc1 (stereo unspecified) | 0.399 |
| C/C=C(\C)CN1CCC2(CCC(=O)N2OCc2ccccc2F)CC1 | 5.24 |
| COc1ccc(C(=O)N2C[C@@H](C(=O)O)[C@H](c3ccccc3)C2)c(C)c1 | 5.23 |
| O=C1CCOC[C@]2(CN(Cc3ccccc3)C[C@H]2c2ccccc2F)N1 | -1.02 |
| CC(C)c1noc(CCCC(=O)N2CCN(Cc3ccncc3)CC2)n1 | -6.59 |
| O=C(CO)N1CCCn2nnc(Cn3cccn3)c2C1 | 6.59 |
| COc1ccc(-c2cc(C3(O)CCOC(C)(C)C3)on2)cc1 (stereo unspecified) | -3.12 |
| Cc1nc(N)nc(C)c1CC(=O)NCc1ccc2nonc2c1 | 5.6 |
| CNC(=O)c1nc(COc2c(C)occc2=O)no1 | 3.08 |
| Cc1nn(C)c(N(C)C)c1CNCc1ccc(Cn2cccn2)cc1 | 3.73 |
| CCc1ccc(CN(C)Cc2nc(COc3ccccc3)no2)nc1 | 6.58 |
| O=C1CCC2(CCN(CCSc3ccccc3)CC2)CN1CCCO | 2.09 |
| Cc1nn(C)c(N(C)C)c1CNCc1cccnc1N(C)C | 1.84 |
| CCN(CC)C(=O)Cn1ccc2cc(NC(=O)C3CCCO3)ccc21 (stereo unspecified) | 1.35 |
| COc1cc(NC(=O)c2ccc(CN3CC[C@H](O)C3)cc2)cc(OC)c1 | 10.5 |
| Cc1oc(-c2ccco2)nc1CN1CCCC(Cn2cncn2)C1 (stereo unspecified) | -23.5 |
| N#Cc1c(Cl)nsc1NCCN1CCOCC1 | 9.64 |

| Compound | cytotoxicity at 10 µM [%] |
| --- | --- |
| FC(F)(F)COc1ccc(CSCc2ccon2)cn1 | -4.52 |
| Cn1ccc2cc(C(=O)NC3CCOC(C)(C)C3)ccc21 (stereo unspecified) | 1.67 |
| O=C(NCCN1CCOCC1)c1nc(-c2ccc3[nH]ccc3c2)no1 | -7.53 |
| Cc1[nH]nc(-c2ccc(F)cc2)c1CC(=O)NCC1CCOCC1 | -0.707 |
| Cn1ccnc1CN(Cc1cccnc1)CC1CCCO1 (stereo unspecified) | 15.2 |
| COCCC(=O)N[C@H]1CN(c2nc(C)c3c(n2)CCCC3)C[C@@H]1C1CC1 | -12.8 |
| CCN(CCC(=O)OC)C(=O)c1cccc(Cn2nc(C)cc2C)c1 | 7.59 |
| COc1cc2[nH]c(=O)c(CN3CCCC3C)cc2c(OC)c1OC (stereo unspecified) | -7.74 |
| Cc1oc(-c2ccccc2)nc1C(=O)NC1=NCCS1 | 1.85 |
| CN(Cc1ccccc1)C1(C(=O)NC(C)(C)CO)Cc2ccccc2C1 | 0.603 |
| Cc1nnsc1CNC(=O)CSCc1ccccc1Cl | -2.85 |
| CC(=O)N1CCCCC1c1nc2c(c(N3CCCCC3)n1)CN(C)CC2 (stereo unspecified) | -0.0788 |
| OC1CCN(c2ccccc2NCc2nc(-c3ccoc3)no2)CC1 | 14.5 |
| Cc1cccn2c(CNC(C)CCn3cccn3)cnc12 (stereo unspecified) | 21.6 |
| O=C(c1ccnnc1)N1CCC2(CC1)CN(c1ccccn1)CCO2 | -81.5 |
| Cc1ccc(N(CCC#N)C(=O)CN2CCCC2c2ccsc2)cc1C (stereo unspecified) | -11.2 |
| O=C(NCC1(N2CCOCC2)CCSC1)Nc1ccc(F)cc1 (stereo unspecified) | -10.2 |
| COCCN1C(=O)CCC12CCC(NC(=O)c1cc(C)on1)CC2 (stereo unspecified) | 3.94 |
| CN(C)S(=O)(=O)NCc1cccnc1Oc1ccccc1 | 1.6 |
| CO[C@H]1CO[C@@]2(CCCN(S(=O)(=O)c3ccccc3)C2)C1 | -81.9 |
| O=C(c1ccc(-n2ccnc2)cc1)N1CCN(c2cnccn2)CC1 | -5.63 |
| N[C@@H]1CCCN(C(=O)Cc2c[nH]c3ccccc23)[C@H]1c1ccccc1F | 7.45 |
| COC(=O)c1ccc(NCc2csc(C)n2)cc1Cl | -5.08 |
